From ChEMBL document CHEMBL4364265, “Oridonin derivatives as potential anticancer drug candidates triggering apoptosis through mitochondrial pathway in the liver cancer cells” (Eur J Med Chem, 2019) come the findings set out here.

The source made the active and inactive calls. The rule behind the calls is not given here.

A short description of data set [1]: Toxicity in nude mouse xenografted with human PLC/PRF/5 cells assessed as change in body weight at 10 mg/kg, iv administrated once every 3 days for 4 weeks. The class given is organism-based. As to conditions: in vivo. The essentials: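 Nude mice were inoculated subcutaneously in the right forelimb with 2 × 10⁷ PLC/PRF/5 cells in 0.2 mL saline. At about 120 mm³, mice were randomized into 3 groups of 6. Dosing was i.v. once every three days for 4 weeks, with vehicle 10% N-methylpyrrolidone/12% Tween-80/78% saline. Body weight was recorded daily.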

The test system of data set [2] is HepG2. Kind of data set: Induction of cell cycle arrest in human HepG2 cells assessed as accumulation at S phase at 1 uM incubated for 24 hrs by PI staining based flow cytometric analysis (reference value: 35.46%). In kind it is functional.
The subject of data set [3] is PLC-PRF-5. In words: Induction of cell cycle arrest in human PLC/PRF/5 cells assessed as accumulation at S phase at 0.25 uM incubated for 24 hrs by PI staining based flow cytometric analysis (reference value: 42.03%). In kind it is functional.
The subject of data set [4] is PLC-PRF-5. In words: Induction of mitochondrial membrane potential loss in human PLC/PRF/5 cell incubated for 24 hrs by JC1 staining based fluorescence microscopic method. The class given is functional. The essentials: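 Cells seeded in 12-well plates, cultured 12 h, treated 24 h (0, 0.25, 0.5, 1 µM). After a PBS wash, stained with JC-1 in medium for 20 min at 37 °C and washed three times. Red aggregate and green monomer fluorescence were imaged by fluorescence microscopy; the red/green ratio was taken; three independent experiments.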

The test system of data set [5] is PLC-PRF-5. In words: Induction of apoptosis in human PLC/PRF/5 cells assessed as late apoptotic cells at 1 uM incubated for 24 hrs by annexin V staining based cell counting method (reference value: 4.81%). In kind it is functional.
Data set [6] relates to PLC-PRF-5. In words: Induction of ROS generation in human PLC/PRF/5 cells by DCFH-DA staining-based flow cytometric analysis. The class given is functional, cell-based. The essentials:
(§1)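 Cells were treated with 0, 0.25, 0.5 or 1 µM compound, stained with 10 µM DCFH-DA for 20 min at 37 °C, washed three times, resuspended in PBS and read by flow cytometry. Data are mean ± SD of three independent experiments.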

For data set [7], the system named is HepG2. Kind of data set: Inhibition of colony formation in human HepG2 cells at 0.1 to 1 uM incubated for 10 days by crystal violet staining based microscopic method. The class given is functional, cell-based. Summed up: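 Five hundred cells plated per 30 mm dish and left 12 h. Medium with compound was added (0, 0.1, 0.5, 1 µM) or DMSO as negative control, and cells grew 10 days. Colonies were fixed in methanol 15 min, stained with 0.1% crystal violet 15 min, photographed and counted. Colony size was checked by microscope. Relative colony number is mean ± SD of ≥3 independent experiments.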

Data set [8] deals with PLC-PRF-5. In words: Inhibition of colony formation in human PLC/PRF/5 cells assessed as decrease in colony size at 0.1 to 1 uM incubated for 10 days by crystal violet staining based microscopic method.
For data set [9], the system named is HepG2. Kind of data set: Induction of apoptosis in human HepG2 cells assessed as upregulation of cleaved caspase 3 protein expression level incubated for 24 hrs by Western blot analysis. The class given is functional, cell-based. Summed up:
(§2)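 Cells were treated 24 h in DMEM with 0, 0.25, 0.5, 1.0 or 1.25 µM compound. Adherent and floating cells were lysed in RIPA on ice and protein measured by BCA. Equal protein was run on 7.5–12.5% SDS-PAGE and transferred to PVDF. Membranes were blocked in 5% milk/PBST, incubated with primary antibody overnight at 4 °C, and detected by ECL.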

The test system of data set [10] is PLC-PRF-5. In words: Induction of ROS generation in human PLC/PRF/5 cells at 1 uM by DCFH-DA staining-based flow cytometric analysis relative to control. In kind it is functional. Summed up:
as §1

In data set [11] the test system is HepG2. In words: Induction of apoptosis in human HepG2 cells assessed as late apoptotic cells at 0.5 uM incubated for 24 hrs by annexin V staining based cell counting method (reference value: 5.65%). In kind it is functional.
For another data set, the system named is RPMI-8226. Kind of data set: Antiproliferative activity against human RPMI8226 cells incubated for 72 hrs by CCK8 cells. As to conditions: RPMI-8226, 72 h. In kind it is functional, cell-based. The essentials:
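CCK-8 proliferation assay. 10,000 cells per well were preincubated 24 h at 37 °C with 5% CO2, then given compound dissolved in DMSO and incubated 72 h. CCK-8 was added for 4 h and absorbance read at 450 nm. IC50 was taken from dose-response curves as mean ± SEM of at least three independent experiments, with paclitaxel as positive control. HepG2 and L-O2 were grown in DMEM/10% FBS; A549 and RPMI-8226 in RPMI 1640/10% FBS.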

Data set [12] in a line: Selectivity index, ratio of IC50 for human LO2 cells to IC50 for human PLC/PRF/5 cells. Summed up:
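L-O2 and PLC/PRF/5 cells were grown in DMEM with 10% FBS at 37 °C and 5% CO₂. For CCK-8 proliferation, 10,000 cells per well were pre-incubated 24 h, then exposed to compound in DMSO for 72 h. CCK-8 was added for 4 h and A450 read. IC50 came from dose–response curves; SI is IC50(L-O2)/IC50(PLC/PRF/5).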

Data set [13] deals with PLC-PRF-5. Kind of data set: Induction of apoptosis in human PLC/PRF/5 cells assessed as upregulation of Bax protein expression level incubated for 24 hrs by Western blot analysis. In kind it is functional, cell-based. The essentials: as §2
In data set [14] the test system is PLC-PRF-5. Kind of data set: Induction of apoptosis in human PLC/PRF/5 cells assessed as live cells at 1 uM incubated for 24 hrs by annexin V staining based cell counting method (reference value: 88.95%). In kind it is functional.
Data set [15] has as its system PLC-PRF-5. In words: Induction of apoptosis in human PLC/PRF/5 cells assessed as early apoptotic cells at 0.25 uM incubated for 24 hrs by annexin V staining based cell counting method (reference value: 5.65%). The class given is functional.
Data set [16] has as its system PLC-PRF-5. In words: Induction of apoptosis in human PLC/PRF/5 cells assessed as shrunken chromatin at 0.25 to 1 uM incubated for 24 hrs by Hoechst 33258 dye based fluorescence microscopic method. In kind it is functional, cell-based. Summed up: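 About 2 × 10^4 cells per well were plated overnight and treated 24 h with 0, 0.25, 0.5 or 1 µM compound. Cells were fixed in 4% paraformaldehyde for 30 min at room temperature, stained with 20 µg/mL Hoechst 33258 for 20 min at 37 °C, and imaged by fluorescence microscopy.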

The test system of data set [17] is PLC-PRF-5. Kind of data set: Induction of apoptosis in human PLC/PRF/5 cells assessed as upregulation of cleaved PARP protein expression level incubated for 24 hrs by Western blot analysis. The class given is functional, cell-based. The essentials:
as §2

Data set [18] can be described thus: Half life in human plasma measured for 5 to 120 mins by LC-MS/MS analysis. In kind it is ADME, cell-free. Summed up: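 Compound at an initial 5000 ng/mL was incubated in human plasma at 37 °C. 100 µL aliquots were taken at 0–120 min and extracted with methanol plus tyrosine internal standard, then centrifuged and filtered. Extracts were analysed by LC-MS/MS on a triple-quadrupole instrument with ESI.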

Data set [19] concerns HepG2. Kind of data set: Induction of cell cycle arrest in human HepG2 cells assessed as accumulation at G1 phase at 0.25 uM incubated for 24 hrs by PI staining based flow cytometric analysis (reference value: 37.06%). In kind it is functional.
Data set [20] deals with HepG2. Kind of data set: Induction of ROS generation in human HepG2 cells by DCFH-DA staining-based flow cytometric analysis. In kind it is functional, cell-based. The essentials:
as §1

In data set [21] the test system is PLC-PRF-5. Kind of data set: Induction of cell cycle arrest in human PLC/PRF/5 cells assessed as accumulation at G1 phase at 0.5 uM incubated for 24 hrs by PI staining based flow cytometric analysis (reference value: 34.78%). In kind it is functional.

As for `C=C1C(=O)[C@]23[C@H](OC(=O)/C=C/c4ccc(OC)cc4)[C@H]1CC[C@H]2[C@@]12CO[C@]3(O)[C@@H](O)[C@@H]1C(C)(C)CC[C@@H]2O`, the Activity entry in data set [1] was “Non-Toxic”; with HepG2 [2] it was 30.88%; with PLC-PRF-5 [3], 46.59%; in the data set with PLC-PRF-5 [4], “Dose-dependent effect”; in the data set with PLC-PRF-5 [5], 36.66%; in the data set on PLC-PRF-5 [6] it was “Dose-dependent effect”. For the same compound, the Activity entry in the data set with HepG2 [9] was “Dose-dependent effect”; in the data set on HepG2 [11] it was 7.55%; in the data set with PLC-PRF-5 [13] it was “Dose-dependent effect”; with PLC-PRF-5 [14], 33.5%; with PLC-PRF-5 [15] it was 9.43%; with PLC-PRF-5 [17] it was “Dose-dependent effect”. In addition, the Activity is 38.04% with HepG2 [19], “Dose-dependent effect” in the data set with HepG2 [20] and 43.49% with PLC-PRF-5 [21]. The inhibition result with HepG2 [7] and with PLC-PRF-5 [8] was “Active” throughout. Moreover, the “fold change (FC)” value in the data set on PLC-PRF-5 [10] stood at 3. 8.56 µM corresponded to half-maximal inhibition in the data set on RPMI-8226 (IC50). In data set [12], the “Ratio IC50” value was 1.8. Moreover, in the data set on PLC-PRF-5 [16], the outcome was Active. The half-life in data set [18] is 2 h.
